Screening results: PubChem BioAssay, several laboratories
The list is not random: actives were taken first. Their share in the collection is about 1.7%.
PP5 inh: inhibitors of human protein phosphatase 5 (PP5). purified PP5c, OMFP substrate fluorescence. inhibition, % at 6.7 µM. 320,000 compounds, 0.18% hits. AID 1987;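 active means inhibition above the campaign's mean inhibition across all tested compounds plus 3 SD, cut at about 9.5% in these data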
HTR2A ag: activates the mouse 5-HT2A serotonin receptor; P35363; CHO-K1 mHTR2A beta-arrestin complementation, luminescence; percent of 30 µM serotonin response; 360,000 compounds, 0.66% hits; activation, % at 7.6 µM;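 active means activation above a run cutoff, the mean activation of all tested compounds plus 3 SD, cut at about 14% in these data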
T cell modulator: modulates CD8 T cell binding to vesicles; response (vesicle binding), % at 7 µM; AID 2052; 330,000 compounds, 0.068% hits; 2C CD8+ T cell-vesicle binding, flow cytometry; active compounds read low;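 active means response, share of CD8 T cells binding vesicles, and their 90th percentile fluorescence all below set limits, cut at about 80% in these data, passing the limit was not always enough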;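 further: values below 100% mean blocked vesicle binding to the CD8+ T cells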
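Material: murine 2C transgenic CD8+ T lymphocytes / Also added: QL9-peptide-loaded Drosophila micro-vesicles bearing Ld, ICAM-1 and B7-1 / Schedule: binding step 1.5 h, 37 °C, antibody labelling 20 min, ice / Signal: flow cytometry, PE anti-B7-1 (FL2) versus Alexa647 anti-CD8 (FL8), PFA-fixed / Evaluation: percent CD8+ FL2 mean versus row control / Benchmarks: naked versus QL9-loaded vesicles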
JMJD2C inh: human JMJD2C demethylase inhibition. Q9H3R0. GST-JMJD2C(1-420) H3K9me3 demethylation, DELFIA europium. inhibition, % at 2.35 µM. 330,000 compounds, 0.069% hits;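 active means more than half of a compound's replicate wells show inhibition beyond 50%, single wells judged on their own value; inconclusive means some, but no more than half, of replicates pass 50% inhibition; inactive means no replicate passes 50% inhibition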;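 further: signal counts dimethyl H3K9 product captured on neutravidin plate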
PP1 counter: blocks human PP1-alpha phosphatase, a PP5 counter-screen | P62136 | purified PP1alpha, OMFP fluorescence | inhibition, % at 6.7 µM | 320,000 compounds, 0.9% hits;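 active means inhibition above the mean inhibition of all tested compounds plus 3 SD, computed separately for each screening campaign, cut at about 15% in these data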
OPRM1 ag: counter-screen for mouse HTR2A agonists: human mu opioid receptor agonists | activation, % at 9.3 µM | 2,300 compounds, 5.3% hits | U2OS OPRM1 beta-arrestin PathHunter, luminescence; DMSO 0%, DAMGO 9.3 µM 100% | shares compounds with HTR2A ag;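 active means mean activation above the mean of DMSO-only wells plus 3 SD, cut at about 0.5% in these data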
Target sequence (P35372 whole entry, looked up): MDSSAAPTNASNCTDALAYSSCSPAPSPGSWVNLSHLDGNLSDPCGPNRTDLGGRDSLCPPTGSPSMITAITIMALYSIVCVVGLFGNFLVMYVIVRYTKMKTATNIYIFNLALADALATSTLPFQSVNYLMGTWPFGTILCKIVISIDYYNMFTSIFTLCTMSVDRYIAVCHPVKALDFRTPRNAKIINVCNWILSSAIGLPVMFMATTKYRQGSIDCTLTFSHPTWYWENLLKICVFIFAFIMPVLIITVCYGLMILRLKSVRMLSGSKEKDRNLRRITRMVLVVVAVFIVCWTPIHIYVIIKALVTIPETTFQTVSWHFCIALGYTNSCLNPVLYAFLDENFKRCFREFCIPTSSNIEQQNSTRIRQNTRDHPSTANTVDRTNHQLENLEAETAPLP
HTR2A ag conf: mouse HTR2A agonism confirmed; shares compounds with HTR2A ag; CHO-K1 PathHunter beta-arrestin recruitment, luminescence; DMSO 0%, 30 µM serotonin 100%; activation, % at 7.6 µM; 2,300 compounds, 19% hits; AID 624381;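 active means mean activation across triplicates above the hit threshold derived in the original primary screen, cut at about 15% in these data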
Each line names hits and unclear results; the compound was inactive in the other large screens (follow-up assays come after a bar, where shown); ! = not confirmed by another sample.

COc1ccc(-c2oc3ccccc3c2C(=O)OCc2ccccc2OC)cc1	none
CNC(=O)Oc1ccc2c(c1)[C@]1(C)CCN(C)[C@@H]1N2C	HTR2A ag 20! | OPRM1 ag inactive | HTR2A ag conf inactive
COc1cc(Cl)ccc1NC(=S)N(CCN1CCOCC1)C1CCN(C(C)=O)CC1	none
O=C(O)C1C2C=CC(C2)C1C(=O)NCc1ccc(Cl)cc1Cl (configuration not stated)	none
CC(C)(C)c1ccc(Cc2n[nH]c(=S)[nH]c2=O)cc1	HTR2A ag 15.1 | OPRM1 ag inactive | HTR2A ag conf inactive
CCN(C(=O)Cn1c(=O)oc2ccccc21)c1cccc(C)c1	none
COCCNC(=S)N(CCc1c(C)[nH]c2ccc(F)cc12)Cc1ccco1	HTR2A ag 28 | OPRM1 ag inactive | HTR2A ag conf inactive
O=[N+]([O-])c1cccnc1N1CCC(c2cc(-c3ccc(Cl)cc3Cl)n[nH]2)CC1	none
N#Cc1ccc(CN2CCN(C(=O)CNS(=O)(=O)c3ccc4c(c3)OCCCO4)CC2)cc1	HTR2A ag 15 | OPRM1 ag inactive | HTR2A ag conf inactive
Cc1ccc2c(c1)[C@H]1[C@H](CO2)[C@H](c2ccccc2)[C@]2(C)C(=O)N(Cc3ccc(F)cc3)CC(=O)N12	none (no result: PP5 inh, PP1 counter)
CC(=NC1CC1)c1c(-c2ccccc2)[nH]n(-c2nc3ccccc3s2)c1=O	HTR2A ag 15 | OPRM1 ag inactive | HTR2A ag conf inactive
CCc1ccc(CN2CCC(n3nccc3NC(=O)C3CCCC3)CC2)cc1	none
CCCCOC(=O)C1=C(C)NC2(O)c3ccccc3C(=O)C12O (configuration not stated)	none
CCC(Oc1ccccc1)C(=O)Nc1ccsc1C(=O)OC (configuration not stated)	none
Cc1cc2oc(=O)cc(Cn3ccnc3)c2cc1Cl	HTR2A ag 25.8 | OPRM1 ag inactive | HTR2A ag conf inactive
CCCC[C@@H]1CNC(=O)C(=O)N1CCc1cc(C(F)(F)F)cc(C(F)(F)F)c1	HTR2A ag 15.3 | OPRM1 ag inactive | HTR2A ag conf inactive
Nc1ccc2nc(-c3ccccc3)[nH]c2c1	HTR2A ag 15.1 | OPRM1 ag inactive | HTR2A ag conf inactive
COc1ccc(NC(C)=O)cc1NC(=O)c1cccc(S(=O)(=O)N2CCc3ccccc32)c1	none
CC(=O)Nc1ccc(SC[C@H](CC(C)C)N2CCN(CCc3ccccc3)CCC2=O)cc1	HTR2A ag 19.2 | OPRM1 ag inactive | HTR2A ag conf 17.0
Nc1nc(SCC(=O)Nc2ccc([N+](=O)[O-])cc2)n[nH]1	none
Cc1ccccc1-c1nc(NCC2CC2)nc2ccsc12	none (no result: PP5 inh, T cell modulator, JMJD2C inh, PP1 counter)
Cc1[nH]n(-c2ccccc2)c(=O)c1N=Nc1ccccc1C(=O)O	HTR2A ag 18 | OPRM1 ag inactive | HTR2A ag conf inactive
COC(=O)c1[nH]c2ccccc2c1NC(=O)CCN1CCSCC1	HTR2A ag 16.0 | OPRM1 ag inactive | HTR2A ag conf inactive
Cc1cc(C)n(-c2nnc(C)n2/N=C/c2ccccc2O)n1	none
CCCCOc1ccc(C(=O)NCC(=O)NCC(c2ccc(OC)cc2)N2CCCC2)cc1 (configuration not stated)	none
O=C(Nc1cccc(S(=O)(=O)N2CCOCC2)c1)C(c1ccccc1)N1CCCCC1 (configuration not stated)	none
CC(C)(C)c1csc(Sc2ccc([N+](=O)[O-])cn2)n1	HTR2A ag 18 | OPRM1 ag 0.7 | HTR2A ag conf inactive
COc1cc(C)c(S(=O)(=O)NCc2ccc3c(c2)OCO3)cc1C	HTR2A ag 29 | OPRM1 ag inactive | HTR2A ag conf inactive
O=C(CN1C(=O)c2cccnc2Oc2ccc(Cl)cc21)N1CCOCC1	HTR2A ag 14.4 | OPRM1 ag inactive | HTR2A ag conf inactive
O=S(=O)(NCc1ccc(F)cc1)c1cc(Br)ccc1Br	HTR2A ag 18 | OPRM1 ag inactive | HTR2A ag conf inactive
Cc1nc2c(nnn2Cc2c(Cl)cccc2Cl)c(=O)[nH]1	HTR2A ag 19 | OPRM1 ag inactive | HTR2A ag conf inactive
COc1ccc(N2C(=O)CSC2c2cccc(OC)c2OC)cc1 (configuration not stated)	HTR2A ag 19 | OPRM1 ag inactive | HTR2A ag conf inactive
